What was measured:
[1] = molecular target: T1, 5-hydroxytryptamine receptor 1B (Homo sapiens, UniProt P28222); assay: Binding affinity towards human 5-hydroxytryptamine 1B receptor using [3H]5-HT trifluoroacetate as radioligand
In short: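 Membrane homogenate (0.1 mg protein/well) incubated in triplicate with [3H]-5-HT (2.5 nM final) in 50 mM Tris, 10 mM MgSO4, 0.5 mM EDTA, 10 µM pargyline, 0.1% ascorbic acid, pH 7.4. Incubation 60 min at room temperature. Nonspecific binding defined with 20 µM 5-HT. Filtration over GF/B, scintillation counting.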

[2] = molecular target: T2, 5-hydroxytryptamine receptor 1D (Homo sapiens, UniProt P28221); assay: Binding affinity towards human 5-hydroxytryptamine 1D receptor using [3H]5-HT trifluoroacetate as radioligand
T2 sequence (P28221 whole entry): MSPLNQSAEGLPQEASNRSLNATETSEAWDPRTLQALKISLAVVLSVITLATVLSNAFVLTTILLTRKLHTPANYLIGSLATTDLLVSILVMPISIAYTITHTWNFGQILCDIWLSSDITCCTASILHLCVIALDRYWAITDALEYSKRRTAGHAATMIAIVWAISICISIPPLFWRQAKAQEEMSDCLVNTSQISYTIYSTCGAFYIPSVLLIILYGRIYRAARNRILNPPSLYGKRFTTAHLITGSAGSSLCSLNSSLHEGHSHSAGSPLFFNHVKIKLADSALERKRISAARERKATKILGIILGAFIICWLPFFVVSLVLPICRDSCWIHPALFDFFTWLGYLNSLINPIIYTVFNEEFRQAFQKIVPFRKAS

[3] = molecular target: Serotonin 1 receptors; 5-HT1B & 5-HT1D (Homo sapiens) (UniProt P28222+P28221); assay: Binding Selectivity was determined [Selectivity = Ki against h5-HT1B receptor / Ki against h5-HT1D receptor]; assay type: protein assay
[4] = molecular target: Adrenergic receptor alpha; assay: Binding affinity towards Alpha-1 adrenergic receptor; assay type: protein assay, Canis lupus familiaris
[5] = molecular target: T1, 5-hydroxytryptamine receptor 1B; assay: Adenyl cyclase activity was expressed as percent forskolin response against 5-hydroxytryptamine 1B receptor at concentration 10 uM; assay type: functional
In short: (§1)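 Agonist test in CHO Pro 5 cells stably transfected with human h5-HT1B or h5-HT1D receptors. Compound added to culture medium with 10 µM forskolin and 0.5 mM IBMX, 30 min at 37 °C. Stopped with cold ethanolic 5 mM EDTA (2:1 v/v) to extract cAMP. cAMP measured by enzyme immunoassay; mean ± SEM from three or more experiments.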

[6] = Tested for 5-hydroxytryptamine 1D like receptor-mediated vascular effect in rabbit saphenous vein (RSV)
[7] = molecular target: T2, 5-hydroxytryptamine receptor 1D; assay: Adenyl cyclase activity was expressed as percent forskolin response against 5-hydroxytryptamine 1D receptor at concentration 10 uM; assay type: functional; in short: as §1
[8] = molecular target: T3, Adrenergic receptor alpha-2 (Homo sapiens, UniProt P08913+P18825+P18089); assay: Binding affinity towards Alpha-2 adrenergic receptor; assay type: protein assay
T3 sequence (P08913 whole entry): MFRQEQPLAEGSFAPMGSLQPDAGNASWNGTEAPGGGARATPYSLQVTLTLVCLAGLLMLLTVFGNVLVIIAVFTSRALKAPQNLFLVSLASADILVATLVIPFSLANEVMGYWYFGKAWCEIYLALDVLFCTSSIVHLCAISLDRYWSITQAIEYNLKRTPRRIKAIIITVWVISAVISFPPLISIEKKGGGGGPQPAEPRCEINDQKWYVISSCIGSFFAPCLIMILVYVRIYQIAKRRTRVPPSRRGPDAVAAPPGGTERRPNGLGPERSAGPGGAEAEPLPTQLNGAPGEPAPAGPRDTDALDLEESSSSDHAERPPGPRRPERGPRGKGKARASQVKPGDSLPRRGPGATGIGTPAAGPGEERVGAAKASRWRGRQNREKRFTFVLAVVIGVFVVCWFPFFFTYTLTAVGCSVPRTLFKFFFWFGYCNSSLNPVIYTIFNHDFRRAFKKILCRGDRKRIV
T3 sequence (P18825 whole entry): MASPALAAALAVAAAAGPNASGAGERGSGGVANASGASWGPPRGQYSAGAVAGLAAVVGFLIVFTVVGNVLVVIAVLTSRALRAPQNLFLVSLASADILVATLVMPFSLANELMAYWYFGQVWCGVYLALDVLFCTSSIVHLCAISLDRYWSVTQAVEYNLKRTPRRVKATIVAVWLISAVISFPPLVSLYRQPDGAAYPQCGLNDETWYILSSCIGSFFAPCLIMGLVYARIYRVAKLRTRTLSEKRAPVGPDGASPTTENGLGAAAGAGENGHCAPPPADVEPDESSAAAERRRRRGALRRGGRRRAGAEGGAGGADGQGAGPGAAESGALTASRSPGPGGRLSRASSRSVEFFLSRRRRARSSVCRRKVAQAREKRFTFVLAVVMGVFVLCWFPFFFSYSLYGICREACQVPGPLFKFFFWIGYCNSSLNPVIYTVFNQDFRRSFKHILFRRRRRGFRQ
T3 sequence (P18089 whole entry): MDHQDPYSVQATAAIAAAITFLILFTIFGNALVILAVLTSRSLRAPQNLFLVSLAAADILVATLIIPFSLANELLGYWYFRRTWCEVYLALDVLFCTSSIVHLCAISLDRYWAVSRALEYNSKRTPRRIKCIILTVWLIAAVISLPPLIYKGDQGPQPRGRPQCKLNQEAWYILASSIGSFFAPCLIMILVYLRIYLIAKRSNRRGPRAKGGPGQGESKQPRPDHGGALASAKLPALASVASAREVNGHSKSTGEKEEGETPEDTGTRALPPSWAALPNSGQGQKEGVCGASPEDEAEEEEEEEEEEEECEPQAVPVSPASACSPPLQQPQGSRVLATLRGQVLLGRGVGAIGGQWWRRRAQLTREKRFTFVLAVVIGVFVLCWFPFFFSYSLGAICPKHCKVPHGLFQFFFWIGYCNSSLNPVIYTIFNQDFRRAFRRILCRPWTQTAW

[9] = molecular target: T1, 5-hydroxytryptamine receptor 1B; assay: Adenyl cyclase activity was expressed as percent forskolin response against 5-hydroxytryptamine 1B receptor at concentration 1 uM; assay type: functional; in short: as §1
[10] = molecular target: T2, 5-hydroxytryptamine receptor 1D; assay: Adenyl cyclase activity was expressed as percent forskolin response against 5-hydroxytryptamine 1D receptor at concentration 1 uM; assay type: functional; in short: as §1

T1 sequence (P28222 whole entry): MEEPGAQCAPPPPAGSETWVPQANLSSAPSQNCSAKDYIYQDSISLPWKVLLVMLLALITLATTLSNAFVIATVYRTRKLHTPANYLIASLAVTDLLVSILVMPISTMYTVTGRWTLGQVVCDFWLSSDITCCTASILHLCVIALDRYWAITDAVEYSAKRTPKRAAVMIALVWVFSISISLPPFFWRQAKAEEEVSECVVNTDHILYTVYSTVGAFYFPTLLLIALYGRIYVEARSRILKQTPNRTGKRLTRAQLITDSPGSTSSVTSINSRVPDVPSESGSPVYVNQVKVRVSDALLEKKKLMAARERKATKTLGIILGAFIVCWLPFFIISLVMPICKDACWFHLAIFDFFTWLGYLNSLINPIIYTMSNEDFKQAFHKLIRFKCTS

| SMILES | Ki [1] [nM] | Ki [2] [nM] | Selectivity [3] | other results |
| --- | --- | --- | --- | --- |
| O=[N+]([O-])c1ccc(CC2=NCCN2)cc1 | > 10000 | > 10000 | – | – |
| CCCCc1ccc(CC2=NCCN2)cc1 | > 10000 | 2520 | > 4 | – |
| COc1cccc(CC2=NCCN2)c1 | 1630 | – | – | – |
| Cc1cc(C(C)(C)C)cc(C)c1CC1=NCCN1C | > 5000 | – | – | – |
| CNCCc1c(C)cc(C(C)(C)C)cc1C | > 10000 | > 5000 | – | – |
| Brc1ccc(CC2=NCCN2)cc1 | > 10000 | 4390 | > 2 | – |
| CCCc1ccc(CC2=NCCN2)cc1 | > 10000 | 2380 | > 4 | – |
| Cc1cc(C(C)(C)C)cc(C)c1CCN | > 10000 | 1360 | – | – |
| Cc1cc(C(C)C)cc(C)c1CC1=NCCN1 | – | 1.1 | 34 | Ki [4]: 65 nM; Response [5]: 56%; EC50 [6]: 138 nM; Response [7]: 34%; Ki [8]: > 500 nM; Response [9]: 53%; Response [10]: 34% |
| Cc1cc(C(C)(C)C)cc(C)c1CC1=NCCN1 [XYLOMETAZOLINE] | 14 | – | – | Ki [4]: 91 nM; Response [5]: 64%; Response [7]: 41%; Ki [8]: > 500 nM; Response [9]: 51%; Response [10]: 38% |
| CCc1ccc(CC2=NCCN2)cc1 | > 10000 | > 10000 | – | – |
| Nc1ccc(CC2=NCCN2)cc1 | > 10000 | > 10000 | – | – |
| c1ccc(-c2ccc(CC3=NCCN3)cc2)cc1 | > 10000 | > 10000 | – | – |
| CN1CCN=C1Cc1ccccc1 | > 10000 | – | – | – |
| Cc1ccc(CC2=NCCN2)c(C)c1OCc1ccccc1 | 3860 | 1100 | 4 | – |
| Cc1ccc(CC2=NCCN2)c(C)c1O | 2000 | 1900 | 1 | – |
| Cc1cc(C(C)(C)C)ccc1CC1=NCCN1 | – | – | 105 | Ki [4]: 154 nM; Response [5]: 58%; EC50 [6]: 1670 nM; Response [7]: 50%; Ki [8]: > 500 nM; Response [9]: 63%; Response [10]: 51% |
| Cc1ccc(O)c(C)c1CC1=NCCN1 | 5790 | 1040 | 6 | – |
| Cc1cccc(C)c1CC1=NCCN1 | > 10000 | 2210 | > 4 | – |
| Cc1cc(C)c(CC2=NCCN2)c(C)c1 | – | 72 | 48 | Response [5]: 52%; EC50 [6]: 150 nM; Response [7]: 49%; Response [9]: 49%; Response [10]: 23% |
| Cc1cc(Br)cc(C)c1CC1=NCCN1 | – | – | 21 | – |
| CC(C)(C)c1ccc(CC2=NCCN2)cc1 | 6830 | – | 65 | Ki [4]: 2625 nM; Response [5]: 86%; EC50 [6]: > 10000 nM; Response [7]: 65%; Ki [8]: 1120 nM; Response [9]: 99%; Response [10]: 69% |
| Oc1cccc(CC2=NCCN2)c1 | 3740 | > 10000 | < 1 | – |
| c1ccc(CC2=NCCN2)cc1 [TOLAZOLINE] | > 10000 | > 10000 | – | – |
| CC(C)c1ccc(CC2=NCCN2)cc1 | – | – | 8 | – |
| Cc1cc(C(C)(C)C)c(O)c(C)c1CC1=NCCN1 [OXYMETAZOLINE] | 0.3 | – | – | Response [5]: 40%; Response [7]: 35%; Response [9]: 57%; Response [10]: 40% |

From ChEMBL document CHEMBL1131255, “Benzylimidazolines as h5-HT1B/1D serotonin receptor ligands: a structure-affinity investigation” (J Med Chem, 1998)
